Source: PubChem
Only some compounds are listed: those with a hit (about 2.4% of all), similar ones and a draw of the others.
PGC1a acetyl inh: modulators of PGC1a acetylation; inhibition, % at 15.6 µM; U2OS PGC1a acetylation, AlphaScreen anti-acetyl-lysine; with virally co-expressed GCN5 acetyltransferase; 0.17% of 350,000 active;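 active means every replicate shows inhibition of at least 40%; inconclusive means mean inhibition at least 40% but some replicate below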;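 further: 0% = neutral control wells and 100% = positive control wells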
CASP6 VEID inh: inhibitors of human caspase-6. AID 686996. inhibition, % at 12.5 µM. 0.53% of 350,000 active. P55212. purified caspase-6, Z-VEID-R110 cleavage fluorescence;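 active means mean inhibition across replicates at least about 35%, with every replicate also reaching that limit, limit read from the data; inconclusive means only one of the two criteria met; inactive means neither criterion met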;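 further: 0% = median of neutral control wells and 100% = no fluorescence left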
Target sequence (P55212 24-179 limits assumed): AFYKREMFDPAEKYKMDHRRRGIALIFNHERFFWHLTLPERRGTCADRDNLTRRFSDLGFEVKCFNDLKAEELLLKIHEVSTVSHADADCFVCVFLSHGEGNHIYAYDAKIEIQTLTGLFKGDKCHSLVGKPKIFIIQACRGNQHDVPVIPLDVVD
Target sequence (P55212 194-293 limits assumed): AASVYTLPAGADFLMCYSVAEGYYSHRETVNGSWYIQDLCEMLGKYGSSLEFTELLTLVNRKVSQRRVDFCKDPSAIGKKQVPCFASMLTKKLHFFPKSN
S100A4 inh HTS: S100A4-myosin IIA interaction inhibition | P26447 | S100A4/TAMRA-MyoIIA peptide fluorescence polarization | inhibition, % at 10.7 µM | 0.14% of 360,000 active | AID 652163;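 active means mean inhibition of at least 70% across replicates, with every replicate also reaching that level; inconclusive means mean inhibition reaches 70% but some replicates fall short; inactive means mean inhibition below 70%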
Target sequence (P26447 whole entry, looked up): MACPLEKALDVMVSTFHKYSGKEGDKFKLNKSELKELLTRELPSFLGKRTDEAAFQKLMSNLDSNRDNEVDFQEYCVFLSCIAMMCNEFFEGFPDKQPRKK
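Test system – S100A4 monomer (human) · Compound – single-point compound testing · Schedule – 5 min incubation before reading · Probe or stimulus – TAMRA-labelled myosin IIA heavy-chain peptide probe, 5 nM · Benchmarks – neutral control DMSO, positive control TFP · Medium – Calcium-containing HEPES buffer, pH 7.2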
ARNT-TACC3 inh: disrupts binding between human ARNT and TACC3; Q9Y6A5; AlphaScreen His-ARNT PAS-B/GST-TACC3 binding, luminescence; TACC3 fragment carries E629A point mutation; inhibition, % at 9.99 µM; 0.66% of 390,000 active; AID 623870;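 active means mean inhibition of replicates at least 50% and at least half of replicates each reaching 50%; inconclusive means half or more replicates reach 50% but mean below 50%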;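 further: 0% = complete ARNT plus TACC3 wells and 100% = ARNT alone without TACC3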
ERAP1 HTS inh: ERAP1 (human) enzyme inhibition; Q9NZ08; recombinant ERAP1, Leu-AMC fluorescence, 60 min; inhibition, % at 10.7 µM; 0.15% of 340,000 active; AID 652197;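 active means mean replicate inhibition of at least 30%, or all replicates individually reaching that 30% level; inactive means mean below 30% and not every replicate reaching it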;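 further: 0% = neutral control wells and 100% = L-leucinethiol positive control wells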
Ecoli rRNA inh: inhibitors of bacterial rRNA selective over humanized ribosomes; E. coli WT GFP vs humanized-ribosome RFP mutants, fluorescence, 24 h; active compounds read low; DMSO median 0, no signal -100; GFP signal change (wild-type ribosome), % (concentration not given with the values); 1.6% of 350,000 active;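 active means significant combined selectivity score with lowered wild-type GFP, culture density cut under 30%, mutant RFP and density less affected; inactive means any of these conditions unmet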
AID977621: growth inhibition of wild-type GFP E. coli, dose response, H69 mutant RFP, cherry-pick | shares compounds with Ecoli rRNA inh | E. coli wild-type GFP strain growth, fluorescence, 24 h | activity change, negative = inhibition at 50 µM | 1,900 tested, under 10 active;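 active means Wild-type ribosome reporter drop at least double the humanized mutant ribosome reporter drop, growth loss under a set limit; inconclusive means no clear call, values can overlap the other calls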;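 further: wild-type GFP and H69 mutant RFP strains grown together 50/50 in each well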
AID977628: E. coli growth inhibition, wild-type GFP versus h24 humanized RFP strain, dose response, h24 mutant RFP vs wild-type GFP, cherry-pick; 1,900 tested, under 10 active; activity change, negative = inhibition at 50 µM; AID 977628; shares compounds with Ecoli rRNA inh; E. coli WT GFP strain growth, fluorescence, 24 h;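 active means compound lowering the normal-ribosome reporter at least twice as much as the humanized-ribosome reporter, growth loss under a set limit; inconclusive means no clear call, values can overlap the other calls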;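 further: wild-type GFP and h24 humanized RFP strains co-cultured 1 to 1 per well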
Active calls of the source: *; ? = inconclusive; · = no result given.

SMILES	PGC1a acetyl inh	CASP6 VEID inh	S100A4 inh HTS	ARNT-TACC3 inh	ERAP1 HTS inh	Ecoli rRNA inh	AID977621	AID977628
CCN(C(=O)c1ccnc(C(C)(C)C)c1)c1ccccc1	6.7	-3.9	-1.0	-3.5	-3.6	-34.1*	·	?
COc1ccc(NC(=O)Nc2cccc3c2O[C@@H](CN(C)S(=O)(=O)c2ccc(Cl)cc2)[C@H](C)CN([C@@H](C)CO)C3=O)cc1	1.1	5.5	-0.1	1.2	-2.9	-2.3	-19.6	·
COc1cccc(-c2coc3c(C)c4oc(=O)c(CC(=O)O)c(C)c4cc23)c1	-1.5	14.8	-2.4	13.7	1.9	-11.4	·	·
COC(=O)c1ccc(CCc2cc(O)c(Br)cc2O)cc1	·	7.3	0.6	-5.4	4.3	-18.6*	-9.47	-3.46
Cc1nnc(SCC(=O)N(C)CC(=O)Nc2ccccc2Cl)s1	14.2	9.4	-4.9	-3.7	8.2	15.6	·	·
CCn1c(/C=C/c2ccccc2)nc2ccccc21	-7.4	·	·	6.8	·	·	·	·
CCCCc1c(C)c(C#N)c2nc3ccccc3n2c1NCCN(C)C	25.0	-1.9	-2.7	-3.8	-9.9	-1.6	·	·
O=C(CC1C(=O)NCCN1CC1CCCCC1)NCc1ccc(F)cc1F (stereo not drawn)	5.8	-5.3	4.5	-0.7	0.9	-20.1*	10.4	?
CCOC(=O)c1nc(S(C)(=O)=O)ncc1Cl	-131.7	-1.7	4.1	2.9	3.3	-27.1*	-2.99	?
CN(c1ccc(C(=O)NCc2cccs2)cc1)S(=O)(=O)c1ccccc1	·	-4.7	1.6	2.6	·	-18.2*	-5.31	-4.86
CCOC(=O)c1c(C)nsc1NCc1ccccc1	·	-0.7	2.1	1.7	-0.5	-28.9*	-24.1	·
COc1cc2cc(C(=O)Nc3ccc4c(c3)OCCO4)[nH]c2cc1OC	3.1	1.0	1.9	9.1	-1.1	-20.6*	-3.53	-11
Cc1cccc(S(=O)(=O)N[C@@H]2CC[C@@H](CCn3cc(-c4ccccn4)nn3)O[C@H]2CO)c1	-14.1	0.3	-2.2	·	-0.7	-2.0	·	·
CC(C)CCNC(=O)c1cccc(Cl)c1	-1.4	·	·	·	·	·	·	·
Cc1nc(N2CCCCC2)sc1C(=O)c1cccc([N+](=O)[O-])c1	·	0.3	-11.3	13.5	3.5	-6.2	·	·
O=C(C1Cc2ccccc2CN1C(=O)c1ccccc1)N1CCN(c2ccccc2)CC1 (stereo not drawn)	-3.7	19.7	-1.4	1.4	7.0	-22.5*	-4.01	-10.3
C[C@@H]1CCCCO[C@@H](CN(C)C)[C@H](C)CN([C@H](C)CO)C(=O)c2cc(NC(=O)C3CCCCC3)ccc2O1	0.6	·	·	·	·	0.3	·	·
O=C(Nc1cc(S(=O)(=O)N2CCOCC2)ccc1N1CCOCC1)c1ccc([N+](=O)[O-])s1	5.9	2.4	0.5	·	4.0	-18.0*	?	-1.88
CCOC(=O)c1cnc(Cc2ccccc2)[nH]c1=O	·	1.5	-13.3	-13.9	·	15.3	·	·
Fc1ccccc1C1CCN(Cc2nc(COc3ccccc3)no2)C1 (stereo not drawn)	-8.8	-1.2	0.8	-3.2	-0.1	-16.1*	-8.29	-2.02
COc1ccc(CN(C)C[C@@H]2Oc3ccc(NS(=O)(=O)c4c(C)noc4C)cc3CC(=O)N([C@H](C)CO)C[C@H]2C)cc1	-0.4	0.8	2.8	·	-0.8	4.0	·	·
CCCN(Cc1ccco1)S(=O)(=O)c1ccc(OC)c(OC)c1	·	-0.2	-5.6	1.4	3.0	-20.1*	-10.5	-13.5
C[C@H]1CN([C@@H](C)CO)C(=O)c2c(c3ccccc3n2C)-c2ccccc2CO[C@@H]1CN(C)Cc1ccncc1	8.6	4.1	11.0	-2.4	2.0	-28.9*	·	1.51
COc1ccc(OC(C)C(=O)Nc2cccc(F)c2)cc1 (stereo not drawn)	29.4	-1.5	-4.2	-5.0	-0.9	-22.8*	-1.75	?
C[C@H](CO)N1C[C@H](C)[C@@H](CN(C)Cc2ccc3c(c2)OCO3)Oc2c(NC(=O)Nc3ccc(C(F)(F)F)cc3)cccc2C1=O	-2.6	2.1	9.1	5.0	0.5	-1.4	·	·
SMILES	PGC1a acetyl inh	CASP6 VEID inh	S100A4 inh HTS	ARNT-TACC3 inh	ERAP1 HTS inh	Ecoli rRNA inh	AID977621	AID977628
N#C[C@H]1[C@@H](c2ccccc2C2=CCCCC2)[C@H](CO)N1C(=O)c1cccc(F)c1	-0.2	-3.3	2.6	·	0.8	-43.2	·	·
COc1ccc(Br)c(-c2nnc(CS(=O)(=O)c3ccccc3)o2)c1	5.4	-2.3	-3.4	4.3	2.1	-4.6	·	·
O=C(C/C=N\OCc1ccc([N+](=O)[O-])cc1)Nc1ccccc1	4.6	0.4	-0.9	-2.7	1.5	-1.8	·	·
COC(=O)c1cc2c(c3c4cc(OC)ccc4n(C(=O)c4ccccc4)c13)C(=O)N(Cc1ccco1)C2	·	-2.0	-3.1	·	-4.9	-14.2*	0.152	-7.38
CCN(C(=O)COC(=O)CCc1ccccc1)c1ccccc1	2.9	-2.7	-4.7	-0.2	-5.4	-33.7*	·	-7.65
O=C(CCNC(=O)c1ccccc1)Nc1ccc(Cl)c(S(=O)(=O)N2CCCCC2)c1	-14.3	0.4	1.6	-1.6	-3.4	-40.8*	-15.5	·
CO[C@@H]1CN(C)C(=O)c2cc(NS(C)(=O)=O)ccc2OC[C@@H](C)N(Cc2cncnc2)C[C@@H]1C	-0.1	·	16.6	-3.1	·	4.7	·	·
CCNc1nc(N)c(C(=O)C23CC4CC(CC(C4)C2)C3)s1	6.8	0.7	-3.1	-7.4	3.3	-23.2*	7.12	-6.26
CCOc1ccc2nc(SCC(=O)Nc3nonc3C)[nH]c2c1	-0.6	6.1	0.3	·	-3.5	-20.4*	-15.4	-9.98
COc1cc(N=Nc2ccc(Br)cc2)cc(C=O)c1O	·	-0.5	-0.1	·	1.6	28.9	·	·
COc1ccc(C(=O)COc2ccc(F)cc2)c(O)c1	-8.4	2.9	-1.6	30.8	-1.6	-21.4*	0.437	-8.93
COc1ccc2c3c([nH]c2c1)[C@@H](CO)N(C(=O)NC(C)C)CC31CN(C(=O)c2cccnc2)C1	-1.3	0.0	-20.4	·	0.4	-2.7	·	·
CC(=O)Nc1ccc(OCC(=O)N2CCC(Cc3ccccc3)CC2)cc1	-9.7	-5.0	2.7	3.2	-0.2	-19.5*	-25.8	·
CCOC(=O)c1cnc[nH]c1=O	-2.1	3.9	6.0	6.0	-0.1	6.9	·	·
COc1ccc(NC(=O)Nc2cccc3c2O[C@H](CN(C)S(=O)(=O)c2ccc(Cl)cc2)[C@@H](C)CN([C@@H](C)CO)C3=O)cc1	-5.8	-0.2	16.7	-2.0	-1.2	-0.3	-4.9	-5.95
CCCC(=O)Nc1ccc2c(c1)OC[C@@H](C)N(C(=O)C1CCCC1)C[C@H](C)[C@H](OC)CN(C)C2=O	-7.8	3.8	1.5	-9.0	0.4	-1.6	·	·
O=C(NCCc1ccc(O)cc1)c1[nH]c(C(F)(F)F)nc1-c1ccccc1	5.9	-0.2	-1.7	·	·	-23.0*	-2.16	?
